Paper PMC6119551 (Neuropharmacology, 2018)

Tests used:
[1] = target: 5-HT2A receptors in rat brain tissue (Rattus norvegicus, UniProt P14842); assay: [3H]M100907 radioligand binding in rat brain tissue
human 5-HT2A receptors [2] = target: T1, human 5-HT2A receptors (Homo sapiens, UniProt P28223); assay: Calcium mobilization, HEK293 cells expressing human 5-HT2A; type: cell-based; details: for Fold more potent than NBOMe counterpart in 5-HT2A-mediated calcium mobilization: 2C-C vs 25C-NBOMe, 2C-I vs 25I-NBOMe; for Emax: HEK293, read-out: 5-HT2A Mobilization of Calcium %Emax
human 5-HT2C receptors = target: T2, human 5-HT2C receptors (Homo sapiens, UniProt P28335); assay: Calcium mobilization, HEK293 cells expressing human 5-HT2C; type: cell-based; details: for Emax: HEK293, read-out: 5-HT2C Mobilization of Calcium % Emax
T2 sequence (P28335 33-458): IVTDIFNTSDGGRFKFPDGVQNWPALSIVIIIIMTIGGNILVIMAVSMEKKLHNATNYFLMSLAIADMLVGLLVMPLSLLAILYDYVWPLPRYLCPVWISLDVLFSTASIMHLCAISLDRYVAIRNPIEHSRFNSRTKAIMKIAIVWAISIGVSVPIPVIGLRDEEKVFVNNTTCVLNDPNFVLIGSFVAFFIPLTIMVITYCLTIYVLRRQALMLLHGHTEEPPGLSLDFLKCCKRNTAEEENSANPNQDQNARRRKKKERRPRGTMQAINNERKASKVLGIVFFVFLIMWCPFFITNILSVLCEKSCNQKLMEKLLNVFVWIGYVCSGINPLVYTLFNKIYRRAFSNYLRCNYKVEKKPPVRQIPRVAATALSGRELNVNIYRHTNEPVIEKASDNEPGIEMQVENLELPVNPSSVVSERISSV

male rats [3] = assay: Wet dog shakes; type: in vivo, rat; details: sc; for Doses significantly increasing summed WDS vs vehicle: Bonferroni p<0.05
In short: (§1)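 Male Sprague-Dawley rats (250–300 g) with ≥2 weeks of acclimation, one sc injection per weekly session of saline or one of 4 doses (1.0 mL/kg), N=9/group. Dose ranges were 0.03–1.0, 0.01–0.3 or 0.1–3.0 mg/kg depending on compound. WDS and BMC were counted by a non-blind rater in eight 90-s periods every 15 min and summed. ED50 came from nonlinear regression of score versus log dose on the rising phase.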

male rats [4] = assay: Back muscle contractions; type: in vivo, rat; details: sc; for Doses significantly increasing summed BMC vs vehicle: rats, Bonferroni p<0.05; for Rat BMC ED50: summed BMC over 2 h, rising phase of dose-effect function
In short: as §1

male rats [5] = assay: Body temperature via implanted transponder; type: in vivo, rat; details: sc, all doses tested, 15-120 min post-injection
[6] = ref Eshleman et al. (2014); cited from earlier work
5-HT2A receptor [7] = details: ref Eshleman et al. (2014); cited from earlier work
5-HT2A receptor [8] = details: ref Eshleman et al. (2014); cited from earlier work; remark: listed apart in the source
mice [9] = details: sc, ref Halberstadt and Geyer, 2014; cited from earlier work
human 5-HT2A receptors [10] = target: T1, human 5-HT2A receptors; details: 25C-NBOMe vs 2C-C, 25I-NBOMe vs 2C-I; ref Rickli et al., 2015; cited from earlier work
rats = details: cited from earlier work
mice [11] = details: ref Gatch et al., 2017; cited from earlier work
male rats [12] = assay: M100907 antagonism of agonist-induced WDS and BMC; type: in vivo, rat
In short: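 Male Sprague-Dawley rats got sc M100907 (0.1 mg/kg in 1:9 DMSO:saline) or its vehicle 30 min before sc agonist or saline, with agonists at fixed doses of 0.03–1.0 mg/kg. Summed WDS and BMC came from eight 90-s observations at 15-min intervals by a non-blind rater. Rats were tested weekly, N=9/group, by Bonferroni comparison with Veh/Veh.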

5-HT2A = details: ref Marek and Aghajanian, 1994; cited from earlier work
[13] = 0.1 mg/kg M100907 30 min before 0.03 mg/kg 25C-NBOMe
[14] = 0.1 mg/kg M100907 30 min before 0.1 mg/kg 25I-NBOMe
[15] = 0.1 mg/kg M100907 30 min before 0.3 mg/kg 2C-C
[16] = 0.1 mg/kg M100907 30 min before 1.0 mg/kg 2C-I
[17] = 0.1 mg/kg M100907 30 min before 1.0 mg/kg DOI sc

Sequence of 5-HT2A receptors in rat brain tissue (P14842 whole entry): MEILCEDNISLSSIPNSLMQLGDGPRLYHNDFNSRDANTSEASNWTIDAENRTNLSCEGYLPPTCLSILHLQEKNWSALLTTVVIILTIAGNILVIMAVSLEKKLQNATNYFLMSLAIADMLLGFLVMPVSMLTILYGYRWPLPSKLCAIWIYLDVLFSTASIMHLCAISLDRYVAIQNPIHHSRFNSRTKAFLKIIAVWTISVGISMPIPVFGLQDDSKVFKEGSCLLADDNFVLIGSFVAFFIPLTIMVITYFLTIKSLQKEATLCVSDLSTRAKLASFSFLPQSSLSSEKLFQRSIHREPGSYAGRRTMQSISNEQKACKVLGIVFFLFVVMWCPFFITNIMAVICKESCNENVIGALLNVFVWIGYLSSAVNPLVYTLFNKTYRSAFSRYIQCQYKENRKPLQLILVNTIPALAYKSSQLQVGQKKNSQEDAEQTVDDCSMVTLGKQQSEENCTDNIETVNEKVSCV
T1 sequence (P28223 whole entry): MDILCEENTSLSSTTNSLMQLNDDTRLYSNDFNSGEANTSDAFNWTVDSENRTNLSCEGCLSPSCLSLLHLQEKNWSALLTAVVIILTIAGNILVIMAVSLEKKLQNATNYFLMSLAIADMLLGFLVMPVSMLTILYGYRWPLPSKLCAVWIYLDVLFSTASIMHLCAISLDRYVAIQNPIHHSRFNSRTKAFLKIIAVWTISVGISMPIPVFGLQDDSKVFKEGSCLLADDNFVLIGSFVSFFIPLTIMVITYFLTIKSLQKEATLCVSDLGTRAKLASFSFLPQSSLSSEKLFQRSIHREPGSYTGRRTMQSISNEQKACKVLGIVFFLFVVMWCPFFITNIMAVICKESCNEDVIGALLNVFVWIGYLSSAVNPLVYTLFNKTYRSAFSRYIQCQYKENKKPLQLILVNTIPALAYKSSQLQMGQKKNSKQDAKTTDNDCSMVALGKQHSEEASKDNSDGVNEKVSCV

SMILES | IC50 [1] [nM] | EC50 (human 5-HT2A receptors [2]) [nM] | Fold more potent than NBOMe counterpart in 5-HT2A-mediated calcium mobilization (human 5-HT2A receptors [2]) [fold] | Emax (human 5-HT2A receptors [2]) [%] | EC50 (human 5-HT2C receptors) [nM] | Emax (human 5-HT2C receptors) [%] | Doses significantly increasing summed WDS vs vehicle (male rats [3]; rats) | Doses significantly increasing summed BMC vs vehicle (male rats [4]) | Effect on body temperature (male rats [5]) | Functional activity in the IP assay (5-HT2A receptor [7]) | Functional activity in the [3H]AA assay (5-HT2A receptor [8]) | Rat BMC ED50 (male rats [4]) [mg/kg] | ED50 in the head twitch assay (mice [9]) [mg/kg] | Fold greater affinity for human 5-HT2A receptors than 2C counterpart (human 5-HT2A receptors [10]) [fold] | Effect on locomotor activity (mice [11]) | other results
COc1cc(CCN)c(OC)cc1Cl [Compound 2C-C, 2-(4-chloro-2,5-dimethoxyphenyl)ethanamine] | 308 ± 21.6 | 4.57 ± 0.5 | 13 | 95 | 77.6 ± 5.5 | 29 | Significant stimulation of both behaviors occurred after administration of 0.3, 1.0, and 3.0 mg/kg doses | Significant stimulation of both behaviors occurred after administration of 0.3, 1.0, and 3.0 mg/kg doses | failed to significantly alter body temperature at any dose tested | full agonist | full agonist | – | – | – | – | Substitution for MDMA in drug discrimination [6]: fully substitutes
COc1cc(CCN)c(OC)cc1I [Compound 2C-I, 2-(4-iodo-2,5-dimethoxyphenyl)ethanamine] | 125 ± 13 | 3.97 ± 0.7 | 8 | 89 | 47.2 ± 6.7 | 28 | Significant stimulation of shaking behavior ocurred after 1.0 and 3.0 mg/kg doses | increases in BMC occurred after 0.3, 1.0, and 3.0 mg/kg doses | failed to alter body temperature at any dose tested | agonist | antagonist | 0.192 ± 0.060 | 0.83 | – | – | Substitution for prototypical hallucinogens like LSD in drug discrimination [6]: fully substitutes
COc1cc(CCNCc2ccccc2OC)c(OC)cc1Cl [Compound 25C-NBOMe, 2-(4-chloro-2,5-dimethoxyphenyl)-N-[(2-methoxyphenyl)methyl]ethanamine] | 8.7 ± 1 | 61.7 ± 3.5 | – | 104 | 178 ± 25 | 60 | Significant stimulation of shaking behavior occured after 0.03 and 0.1 mg/kg doses | stimulation of contractions occured after 0.03, 0.1 and 0.3 mg/kg doses | did not significantly alter body temperature at any dose tested | – | – | – | – | 18 | dose-dependently reduced locomotor activity | DOM-appropriate responding (rats; dose of 0.03 mg/kg, ref Gatch and colleagues (2017)): < 20%; Substitution for DOM in drug discrimination (rats; ip, ref Gatch et al., 2017): fully substituted; Substitution for MDMA in drug discrimination (rats; ip, ref Gatch et al., 2017): only partially substituting
COc1cc(CCNCc2ccccc2OC)c(OC)cc1I [Compound 25I-NBOMe, 2-(4-iodo-2,5-dimethoxyphenyl)-N-[(2-methoxyphenyl)methyl]ethanamine] | 3.9 ± 0.4 | 34.7 ± 4.2 | – | 108 | 88.9 ± 11 | 70 | Significant increases in shakes occured after the 0.1 and 0.3 mg/kg doses | increases in contractions occurred after the 0.03, 0.1, and 0.3 mg/kg doses | did not significantly alter body temperature at any dose tested | – | – | 0.037 ± 0.011 | 0.08 | 6 | dose-dependently reduced locomotor activity | Fold more potent than 2C counterpart in inducing WDS (male rats [3]; rats, 25C-NBOMe vs 2C-C, 25I-NBOMe vs 2C-I): 10 fold; Rat WDS ED50 (male rats [3]; summed WDS over 2 h, rising phase of dose-effect function): 0.062 ± 0.026 mg/kg; Fold more potent than 2C-I at eliciting head twitch behavior (mice [9]): about 10 fold
COc1cccc([C@H](O)C2CCN(CCc3ccc(F)cc3)CC2)c1OC [Compound M100907, (R)-(2,3-dimethoxyphenyl){1-[2-(4-fluorophenyl)ethyl]-4-piperidinyl}methanol] | – | – | – | – | – | – | – | – | – | – | – | – | – | – | – | Effect on BMC induced by 25C-NBOMe (male rats [12]; [13]): significantly decreased; Effect on WDS induced by 25C-NBOMe (male rats [12]; [13]): significantly decreased WDS; Effect on BMC induced by 25I-NBOMe (male rats [12]; [14]): decreased; Effect on WDS induced by 25I-NBOMe (male rats [12]; [14]): decreased WDS; Effect on BMC induced by 2C-C (male rats [12]; [15]): decreased; Effect on WDS induced by 2C-C (male rats [12]; [15]): decreased WDS; Effect on BMC induced by 2C-I (male rats [12]; [16]): decreased; Effect on WDS induced by 2C-I (male rats [12]; [16]): decreased WDS; Effect on BMC induced by DOI (male rats [12]; [17]): significantly decreased shakes and contractions; Effect on WDS induced by DOI (male rats [12]; [17]): significantly decreased shakes and contractions; Selectivity for 5-HT2A over 5-HT2C and other receptor subtypes (5-HT2A): more than 100 fold
COc1cc(CC(C)N)c(OC)cc1I (stereo not drawn) [DOI, 1-(4-iodo-2,5-dimethoxyphenyl)propan-2-amine, reference compound] | 56.1 ± 4.9 | – | – | 109 | 47.7 ± 3 | 50 | significant increases in both behaviors occurring after 0.1, 0.3, and 1.0 mg/kg | significant increases in both behaviors occurring after 0.1, 0.3, and 1.0 mg/kg | no significant effects on body temperature at any dose tested | – | – | – | – | – | – | –
